Blank lines part the entries; values can stand above or below the molecule they belong to.
How the values were obtained:
[1] = Half life in Sprague-Dawley rat at 1 mg/kg, po; type: ADME, organism-based; set-up: dose 1 mg/kg, route oral; conditions: in vivo
How it was run: (§1)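 Sprague-Dawley rats (male where specified) were dosed orally at 1 mpk, in one case as a 0.5% methylcellulose suspension. Plasma exposure was followed to give oral bioavailability, AUC, C_max and half-life.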

[2] = system: Rattus norvegicus; assay: Inhibition of TNFalpha production in rat LPS challenge model at 3 mg/kg, po after 24 hrs; type: functional
[3] = Cmax in Sprague-Dawley rat at 1 mg/kg, po; type: ADME, organism-based; set-up: dose 1 mg/kg, route oral; conditions: in vivo; how it was run: as §1
[4] = Bioavailability in Sprague-Dawley rat at 1 mg/kg, po; type: ADME, organism-based; conditions: in vivo; how it was run: as §1
[5] = system: THP-1; assay: Inhibition of TNFalpha release from LPS-stimulated human monocyte THP1 cells; type: functional, cell-based
[6] = system: Blood; assay: Inhibition of LPS-stimulated TNFalpha release in human whole blood; type: functional, tissue-based
[7] = system: Rattus norvegicus; assay: Reduction of TNFalpha production in rat LPS challenge model at 10 mg/kg, po after 3 hrs; type: functional; set-up: scale not given: the % may be the effect or the level left
[8] = Oral bioavailability in Sprague-Dawley rat; type: ADME, organism-based; conditions: in vivo; how it was run: as §1
[9] = system: Rattus norvegicus; assay: Inhibition of paw swelling in AIA Lewis rat at 1 mg/kg, po after 21 days; type: functional; conditions: 504 h
How it was run: (§2)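 Seven-week-old female Lewis rats had adjuvant injected into the left hind paw on day 0. Disease developed over 12 days, then rats were dosed orally at 0.1, 0.3, 1 or 3 mpk once daily for ten days. On days 0, 12 and 21 they were weighed, paw volumes measured and radiographs taken. Swelling of the secondary paw was scored.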

[10] = Clearance in Sprague-Dawley rat at 1 mg/kg; type: ADME, organism-based; set-up: dose 1 mg/kg; conditions: in vivo
[11] = Cmax in Sprague-Dawley rat at 1 mg/kg; type: ADME, organism-based; set-up: dose 1 mg/kg; conditions: in vivo; how it was run: as §1
[12] = system: Rattus norvegicus; assay: Inhibition of TNFalpha production in rat LPS challenge model at 3 mg/kg, po after 6 hrs; type: functional
[13] = system: Rattus norvegicus; assay: Inhibition of TNF-alpha production in rat LPS challenge model at 0.3 mg/kg, po after 24 hrs; type: functional
[14] = species on record: Rattus norvegicus; assay: Inhibition of paw swelling in AIA Lewis rat after 21 days; type: functional; conditions: 504 h; how it was run: as §2
[15] = system: Mus musculus; assay: Inhibition of TNFalpha production in BALB/c mouse at 0.3 mg/kg up to 24hrs; type: functional
How it was run: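 Female Balb/c mice aged 12–16 weeks were given compound orally in 0.5% methylcellulose 22.5 h before LPS challenge. They were sacrificed 1.5 h after challenge, and plasma TNF-a was measured by ELISA.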

[16] = Oral bioavailability in rhesus macaque; type: ADME, organism-based, Macaca mulatta; conditions: rhesus monkey, in vivo
[17] = system: Rattus norvegicus; assay: Inhibition of TNFalpha production in rat LPS challenge model at 0.1 mg/kg, po after 24 hrs; type: functional
[18] = Half life in Sprague-Dawley rat at 1 mg/kg; type: ADME, organism-based; set-up: dose 1 mg/kg; conditions: in vivo; how it was run: as §1
[19] = system: Rattus norvegicus; assay: Inhibition of TNFalpha production in rat LPS challenge model at 3 mg/kg, po after 16 hrs; type: functional
[20] = Volume of distribution in Sprague-Dawley rat at 1 mg/kg; type: ADME, organism-based; set-up: dose 1 mg/kg; conditions: in vivo, read-out: Vdss
[21] = Clearance in rhesus macaque; type: ADME, organism-based, Macaca mulatta; conditions: rhesus monkey, in vivo
[22] = system: Rattus norvegicus; assay: Inhibition of paw swelling in AIA Lewis rat at 0.3 mg/kg, po after 21 days; type: functional; conditions: 504 h; how it was run: as §2
[23] = Half life in rhesus macaque; type: ADME, organism-based, Macaca mulatta; conditions: rhesus monkey, in vivo
[24] = system: Rattus norvegicus; assay: Inhibition of TNF-alpha production in rat LPS challenge model at 1 mg/kg, po after 24 hrs; type: functional
[25] = system: Rattus norvegicus; assay: Inhibition of paw swelling in AIA Lewis rat at 0.1 mg/kg, po after 21 days; type: functional; conditions: 504 h; how it was run: as §2
[26] = system: Rattus norvegicus; assay: Inhibition of paw swelling in AIA Lewis rat at 3 mg/kg, po after 21 days; type: functional; conditions: 504 h; how it was run: as §2
[27] = Volume of distribution in rhesus macaque; type: ADME, organism-based, Macaca mulatta; conditions: rhesus monkey, in vivo; read-out: Vdss
[28] = Cmax in rat; type: ADME, organism-based; conditions: in vivo; how it was run: as §1
[29] = Half life in rat; type: ADME, organism-based; conditions: in vivo; how it was run: as §1
[30] = Oral bioavailability in rat; type: ADME, organism-based; conditions: in vivo; how it was run: as §1

Structure (SMILES): O=c1ccc2c(-c3ccc(F)cc3F)[n+]([O-])ccc2n1-c1c(Cl)cccc1Cl
- half-life [1]: 594 min
- inhibition in vivo at 3 mg/kg [2]: 80%
- Cmax [3]: 3.5 µM
- bioavailability [4]: 98%
- IC50 [5]: 200 nM

Structure (SMILES): O=c1ccc2c(-c3ccc(F)cc3F)nccc2n1-c1ccccc1Cl
- IC50 [6]: 86.1 nM
- IC50 [5]: 40.5 nM

Structure (SMILES): O=c1ccc2c(-c3ccc(F)cc3F)nccc2n1-c1c(Cl)cccc1Cl
- Cmax [28]: 1000 nM
- inhibition in vivo at 3 mg/kg [12]: 61%
- inhibition in vivo at 3 mg/kg [19]: 37%
- inhibition in vivo at 3 mg/kg [2]: 27%
- half-life [29]: 120 min
- IC50 [6]: 101 nM
- bioavailability [30]: 57%
- IC50 [5]: 6.6 nM

Structure (SMILES): O=c1ccc2c(-c3ccc(F)cc3F)nccc2n1-c1c(F)cccc1F
- IC50 [6]: 145 nM
- IC50 [5]: 7 nM

Continued, in another order:

- IC50 [6]: 121 nM
- IC50 [5]: 4.5 nM
Structure (SMILES): O=c1ccc2c(-c3ccc(F)cc3F)nc(O)cc2n1-c1c(F)cccc1F
- Activity [7]: 70%

- IC50 [6]: 73 nM
- IC50 [5]: 7.3 nM
Structure (SMILES): CNc1cc2c(ccc(=O)n2-c2c(F)cccc2F)c(-c2ccc(F)cc2F)n1

- bioavailability [8]: 68%
- clearance [10]: 1.6 mL/min/kg
- Cmax [11]: 3.5 µM
- bioavailability [16]: 22%
- half-life [18]: 390 min
- Vd [20]: 0.9 L/kg
- clearance [21]: 1.3 mL/min/kg
- IC50 [6]: 34 nM
- half-life [23]: 696 min
- Vd [27]: 0.9 L/kg
- IC50 [5]: 0.69 nM
Structure (SMILES): Nc1cc2c(ccc(=O)n2-c2c(F)cccc2F)c(-c2ccc(F)cc2F)n1
- inhibition in vivo at 1 mg/kg [9]: 65%
- inhibition in vivo at 3 mg/kg [12]: 97%
- inhibition in vivo at 0.3 mg/kg [13]: 75%
- ED50 [14]: 0.22 mg/kg
- inhibition in vivo at 0.3 mg/kg [15]: > 90%
- inhibition in vivo at 0.1 mg/kg [17]: 53%
- inhibition in vivo at 3 mg/kg [19]: 95%
- inhibition in vivo at 3 mg/kg [2]: 92%
- inhibition in vivo at 0.3 mg/kg [22]: 54%
- inhibition in vivo at 1 mg/kg [24]: 79%
- inhibition in vivo at 1 mg/kg ([24]; read-out: Inhibition): 79%
- inhibition in vivo at 0.1 mg/kg [25]: 38%
- inhibition in vivo at 3 mg/kg [26]: 80%

Source: ChEMBL document CHEMBL1137291, “p38 MAP kinase inhibitors. Part 5: discovery of an orally bio-available and highly efficacious compound based on the 7-amino-naphthyridone scaffold” (Bioorg Med Chem Lett, 2006)
